High-throughput results (PubChem)
Only a selection was taken, and hits are over-represented in it overall.
A1 apoptosis 2 = A1 inhibition read as caspase activation. MEF A1-2A-BIM cells, caspase-Glo luminescence, 3 h; percent of clofoctol response, DMSO zero. caspase activation, % (no concentration beside the values). 24,000 tested, under 10 active. AID 2465; in the data active means caspase activation above about 5.9%
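Test system – A1-2A-BIM-expressing MEF cells · Input – 2500 cells/well · Medium – RPMI-1640 growth medium with 10% FBS · Compound dosing – 50 nL pinned compound · Timing – 3 h compound exposure at 37 °C · Technique – Caspase-Glo luminescence (DEVD substrate) · Evaluation – Caspase-3/7 activity from luminescence increase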
INS-1E rescue = preserves ATP levels in cytokine-treated INS-1E cells. AID 488910. INS-1E cytokine-induced death, ATP luminescence, 48 h; normalised: neutral wells 0, positive control 100. protection from cytokine-induced ATP loss, % at 10 µM. hit rate 0.1% among 20,000;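 active means mean replicate protection from cytokine-induced ATP loss at least 50% and at least 75% of replicates each reaching 50%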
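Material: INS-1E rat cells; Quantity: 8000 cells/well; Buffer or medium: phenol-red-free RPMI with 5% fetal bovine serum; Probe or stimulus: cytokine cocktail of IFN-γ, TNF-α and IL-1β; Compound dosing: single test concentration per compound, delivered by pin transfer; Incubation: 48 h co-treatment, 10 min post-lysis read; Signal: CellTiter-Glo luminescence.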
T cruzi HTS = blocks T. cruzi growth inside host cells | intracellular Trypanosoma cruzi in host cells, plate reader | activity score (inhibition), % at 5.01 µM | hit rate 4.9% among 22,000 | AID 651903; in the data active means activity score above about 55%;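 further: parasites and compound incubated about four days before reading; 0% = median of neutral control wells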
* marks the source's active call; other numbers are inactive results; ? = inconclusive; nt = not tested or not shown.

SMILES	A1 apoptosis 2	INS-1E rescue	T cruzi HTS
O=C(NO)c1ccc(C(=O)N/N=C/c2cccs2)cc1	0	-1	6
C[C@@H]1CCCCO[C@H](CN(C)Cc2ccc(Cl)c(Cl)c2)[C@@H](C)CN([C@H](C)CO)C(=O)c2cc(NC(=O)Nc3cccc4ccccc34)ccc2O1	1	-17	62*
C[C@H]1CN([C@@H](C)CO)C(=O)Cc2cc(NS(=O)(=O)c3ccc(F)cc3)ccc2O[C@@H]1CN(C)Cc1ccc(Cl)c(Cl)c1	nt	-24	?
Cc1ccccc1/C=N/NC(=O)c1ccccn1	-11	5	-20
C[C@H](CO)N1C[C@H](C)[C@@H](CN(C)Cc2ccc(Oc3ccccc3)cc2)Oc2c(NC(=O)c3cnccn3)cccc2C1=O	nt	-42	?
C[C@@H]1CCCCO[C@@H](CN(C)Cc2ccc(Cl)c(Cl)c2)[C@@H](C)CN([C@H](C)CO)C(=O)c2cc(NC(=O)Nc3ccc(F)cc3)ccc2O1	nt	-14	67*
Cc1ccc(S(=O)(=O)Nc2ccc3c(c2)CC(=O)N([C@H](C)CO)C[C@H](C)[C@@H](CN(C)Cc2ccc(Oc4ccccc4)cc2)O3)cc1	-2	nt	nt
COc1ccc(CN(C)C[C@H]2Oc3ccc(NC(=O)Nc4ccc(OC)cc4)cc3CC(=O)N([C@H](C)CO)C[C@@H]2C)cc1	0	nt	nt
C[C@@H]1CN([C@@H](C)CO)C(=O)Cc2cc(NC(=O)Nc3ccc4c(c3)OCO4)ccc2O[C@@H]1CN(C)Cc1ccc(Cl)c(Cl)c1	nt	-40	47
Cc1noc(C)c1S(=O)(=O)Nc1ccc2c(c1)C(=O)N([C@@H](C)CO)C[C@@H](C)[C@@H](CN(C)C(=O)Nc1ccccc1)OCCCC[C@@H](C)O2	0	nt	nt
COc1cc(Br)c(/C=N/NC(=O)c2ccccn2)cc1OC	0	7	-4
COc1ccccc1CN1C(=O)c2ccccc2[C@](Cc2ccccc2I)(C(=O)NCC(C)C)[C@@H]1c1ccc(CO)cc1	-1	nt	nt
C[C@@H]1CN([C@@H](C)CO)C(=O)c2cc(NC(=O)Nc3ccccc3)ccc2O[C@@H](C)CCCCO[C@@H]1CN(C)Cc1ccc(C(F)(F)F)cc1	-1	nt	nt
CC(C)NC(=O)N(C)C[C@@H]1OCCCC[C@@H](C)Oc2ccc(NC(=O)Nc3ccc(F)cc3)cc2C(=O)N([C@@H](C)CO)C[C@H]1C	1	nt	nt
CC(C)(C)OC(=O)NCCOCCOCCNc1ncnc2ccccc12	-1	nt	nt
Cc1noc(C)c1S(=O)(=O)Nc1ccc2c(c1)CC(=O)N([C@@H](C)CO)C[C@H](C)[C@H](CN(C)Cc1ccc(C(=O)Nc3ccccc3N)cc1)O2	0	nt	nt
O=C(CCCCC(=O)N/N=C/c1ccc(-c2ccccc2)c(F)c1)NO	nt	60*	20
O=C(N/N=C/c1cc(I)cc(I)c1O)c1ccccn1	0	-107	91*
COc1ccc(NC(=O)N(C)C[C@@H]2OCCCC[C@H](C)Oc3ccc(NS(=O)(=O)c4ccc(OC)cc4)cc3C(=O)N([C@H](C)CO)C[C@H]2C)cc1	2	nt	nt
COc1ccc(NC(=O)Nc2ccc3c(c2)CC(=O)N([C@@H](C)CO)C[C@@H](C)[C@@H](CN(C)Cc2ccc(Oc4ccccc4)cc2)O3)cc1	2	-12	60*
COC(=O)CCCCCCC(=O)N/N=C/c1ccc(Sc2nnc(C)n2C)o1	nt	-2	2
O=C(CCCCCC(=O)N/N=C/c1cccs1)NO	1	nt	nt
O=C(CCCCCCC(=O)Nc1ccccc1O)N/N=C/c1ccccn1	0	6	-2
C[C@@H]1CN([C@H](C)CO)C(=O)c2cccc(NC(=O)Nc3ccccc3)c2O[C@H]1CN(C)Cc1ccc(C(F)(F)F)cc1	0	-18	33
C[C@H]1CCCCO[C@H](CN(C)C(=O)Nc2ccc(C(F)(F)F)cc2)[C@@H](C)CN([C@@H](C)CO)C(=O)c2cc(NC(=O)NC3CCCCC3)ccc2O1	2	nt	nt
SMILES	A1 apoptosis 2	INS-1E rescue	T cruzi HTS
C[C@@H]1CN([C@H](C)CO)C(=O)Cc2cc(NC(=O)Nc3ccc(F)cc3)ccc2O[C@H]1CN(C)Cc1ccc(Cl)c(Cl)c1	1	-51	62*
C[C@H]1CN([C@@H](C)CO)C(=O)Cc2cc(NC(=O)Nc3ccc(C(F)(F)F)cc3)ccc2O[C@@H]1CN(C)Cc1ccc(-c2ccccc2)cc1	nt	-56	70*
COc1ccc(OC(=O)N(C)C[C@H]2OCc3cn(nn3)CCCC(=O)N([C@@H](C)CO)C[C@H]2C)cc1	0	nt	-19
C[C@@H]1CN([C@@H](C)CO)C(=O)c2cccc(NC(=O)Nc3ccc(C(F)(F)F)cc3)c2O[C@H]1CN(C)S(=O)(=O)c1ccc(Cl)cc1	0	-17	80*
C[C@@H]1CCCCO[C@H](CN(C)C(=O)Nc2ccc(C(F)(F)F)cc2)[C@H](C)CN([C@@H](C)CO)C(=O)c2cc(NC(=O)Nc3ccc4c(c3)OCO4)ccc2O1	-1	nt	nt
C[C@@H]1CN([C@H](C)CO)C(=O)c2cccc(NC(=O)Nc3ccc(C(F)(F)F)cc3)c2O[C@H]1CN(C)Cc1ccc(C(F)(F)F)cc1	0	10	37
C[C@@H]1CCCCO[C@@H](CN(C)CC2CCCCC2)[C@@H](C)CN([C@H](C)CO)C(=O)c2cc(NC(=O)Nc3cccc4ccccc34)ccc2O1	nt	-32	67*
O=C(CCCCCCC(=O)N/N=C/c1ccc(CO)o1)NO	nt	52*	-3
Cc1ccc(S(=O)(=O)Nc2ccc3c(c2)C(=O)N([C@@H](C)CO)C[C@@H](C)[C@@H](CN(C)Cc2ccc(Cl)c(Cl)c2)O3)cc1	nt	-37	64*
C[C@H]1CN([C@@H](C)CO)C(=O)c2cc(NC(=O)NC3CCCCC3)ccc2O[C@H]1CN(C)Cc1ccc2c(c1)OCO2	0	5	58*
CCO[C@H]1OC(C(=O)NC2CC2)=C[C@@H](C(C)(C)C)[C@@H]1CCCO	0	nt	nt
C[C@@H]1CN([C@H](C)CO)C(=O)Cc2cc(NS(=O)(=O)c3ccc(F)cc3)ccc2O[C@@H]1CN(C)Cc1ccccc1	0	-6	62*
O=C(CCCCCC(=O)Nc1ccccc1O)N/N=C/c1ccccc1O	0	nt	nt
C[C@H]1CN([C@@H](C)CO)C(=O)c2cccc(NC(=O)Nc3ccc(C(F)(F)F)cc3)c2O[C@H]1CN(C)Cc1ccc(Oc2ccccc2)cc1	-2	-77	69*
C[C@@H]1CN([C@@H](C)CO)C(=O)c2cccc(NC(=O)Nc3ccc4c(c3)OCO4)c2O[C@@H]1CN(C)Cc1ccc(Oc2ccccc2)cc1	nt	-31	73*
C[C@@H]1CN([C@H](C)CO)C(=O)Cc2cc(NC(=O)Cc3cn(C)c4ccccc34)ccc2O[C@@H]1CN(C)Cc1ccc(C(=O)Nc2ccccc2N)cc1	1	-8	72*
C[C@H](CO)N1C[C@H](C)[C@H](CN(C)Cc2ccc(Cl)c(Cl)c2)Oc2ccc(NC(=O)Nc3ccc(F)cc3)cc2CC1=O	nt	-15	?
CCOc1cc(/C=N/NC(=O)CCCCCCC(=O)OC)ccc1O	nt	6	-3
